Reference: ChEMBL document CHEMBL3046203, “Bioactivity-guided fractionation and GC/MS fingerprinting of Angelica sinensis and Angelica archangelica root components for antifungal and mosquito deterrent activity” (2009)
Activity calls are given as the source filed them. No cut-off for these calls is given here.

Experiments:
Colletotrichum acutatum = experiment: Antifungal activity against Colletotrichum acutatum assessed as appearance of diffuse zone of inhibition at 2 mM in 2 uL solution by direct bio-autography assay; format: functional, organism-based
[1] = tested on: Colletotrichum gloeosporioides; experiment: Antifungal activity against Colletotrichum gloeosporioides assessed as as appearance of diffuse zone of inhibition at 2 mM in 2 uL solution by direct bio-autography assay1; format: functional, organism-based
[2] = tested on: Colletotrichum gloeosporioides; experiment: Antifungal activity against Colletotrichum gloeosporioides assessed as as appearance of diffuse zone of inhibition at 2 mM in 2 uL solution by direct bio-autography assay; format: functional, organism-based
Anopheles stephensi = experiment: Feeding deterrent activity against Anopheles stephensi assessed as proportion of mosquitoes not biting at 25 nmol/cm2 cloth relative to untreated control; format: functional
How it was run: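 Klun and Debboun in vitro module assay with mated nulliparous An. stephensi females (Delhi strain, 5-15 d old), given water only for 24 h before testing. Compounds were applied in ethanol to organdy cloth at 25 nmol/cm2 against an ethanol-treated control cloth. Conditions were 24-26 °C and 24-51% RH, 1300-1600 h, with 100 females (20 replicates). The proportion not biting was scored.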

Aedes aegypti = experiment: Feeding deterrent activity against Aedes aegypti liverpool assessed as proportion of mosquitoes not biting at 25 nmol/cm2 cloth relative to untreated control; format: functional
How it was run: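 In vitro Klun and Debboun module assay with mated nulliparous Ae. aegypti females (red eye Liverpool strain, 5-15 d old), denied water for 24 h before testing. Treatments in ethanol were applied to organdy cloth at 25 nmol/cm2, with an ethanol-treated cloth as control. Testing ran at 24-26 °C and 24-51% RH, 1300-1600 h, using 85 females (17 replicates). Read-out was the proportion not biting.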

Compound	growth inhibition (GI) (Colletotrichum acutatum)	growth inhibition (GI) [1]	growth inhibition (GI) [2]	Ratio (Anopheles stephensi)	Ratio (Aedes aegypti)
Cc1cc(C2CC2)nc(Nc2ccccc2)n1	Active	Active	Active		
CCN(CC)C(=O)c1cccc(C)c1 [DIETHYLTOLUAMIDE]				0.51	0.67
CC1=CCC[C@@H]2[C@@](C)(CC=O)[C@H](C)CC[C@@]12C [CALLICARPENAL]				0.72	0.91
CCCCNC(=O)n1c(NC(=O)OC)nc2ccccc21	Active		Active		
CCC/C=C1\OC(=O)C2=C1CCC=C2 [LIGUSTILIDE]				0.66	0.79
CO/C=C(/C(=O)OC)c1ccccc1Oc1cc(Oc2ccccc2C#N)ncn1	Active		Active		
